From ChEMBL document CHEMBL1153770, “Chemical constituents of Heteroplexis micocephala” (J Nat Prod, 2009)
Calls of active or inactive are those of the source. The rule behind the calls is not given here.

Columns and labels:
Liver microsomes = assay: Antioxidant activity in rat liver microsomes assessed as inhibition of Fe(2+)-cystine-induced lipid peroxidation at 10 uM pretreated for 15 mins before Fe2+ challenge after 15 mins by TBA assay; type: functional; settings: Microsome
PC-12 = assay: Neuroprotective activity against glutamate-induced rat PC12 cell death at 10 uM pretreated for 24 hrs before glutamate challenge after 24 hrs by MTT assay; type: functional, cell-based
[1] = target: T1, Tyrosine-protein phosphatase non-receptor type 1 (Homo sapiens) (UniProt P18031); assay: Inhibition of GST-tagged human recombinant PTP1B assessed as paranitrophenol accumulation at 10 uM after 10 mins by spectrophotometry
T1 sequence (whole entry): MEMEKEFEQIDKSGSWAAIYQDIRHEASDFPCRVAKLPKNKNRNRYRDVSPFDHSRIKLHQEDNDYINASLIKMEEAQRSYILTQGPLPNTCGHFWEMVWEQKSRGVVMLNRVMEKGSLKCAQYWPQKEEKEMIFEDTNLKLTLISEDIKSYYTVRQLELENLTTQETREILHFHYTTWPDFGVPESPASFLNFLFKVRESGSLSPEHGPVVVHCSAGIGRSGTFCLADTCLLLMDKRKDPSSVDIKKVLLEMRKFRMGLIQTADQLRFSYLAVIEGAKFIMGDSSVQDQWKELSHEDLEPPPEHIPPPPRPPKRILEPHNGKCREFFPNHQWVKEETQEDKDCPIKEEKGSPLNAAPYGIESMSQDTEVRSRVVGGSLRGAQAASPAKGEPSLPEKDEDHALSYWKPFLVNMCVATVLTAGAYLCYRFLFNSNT

A2780 = assay: Cytotoxicity against human A2780 cells after 96 hrs by MTT assay; type: functional, cell-based
[2] = tested on: Human immunodeficiency virus 1; assay: Antiviral activity against HIV1 NL4-3 co-transfected with VSV glycoprotein plasmid in human 293T cells after 48 hrs by luciferase reporter gene assay; type: functional, organism-based
How it was run: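 Env-deficient pNL4-3.luc.R-E- HIV-1 vector pseudotyped with VSV-G, made by co-transfecting 293T cells, quantified by p24 ELISA and diluted to 0.2 ng p24/mL. Target 293T cells were seeded at 6 × 10^4 per well one day before infection. Compounds were preincubated with cells 15 min before adding virus, with a solvent-only blank. Cells were lysed 48 h post-infection.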

Rattus norvegicus = species on record: Rattus norvegicus; assay: Antiinflammatory activity in rat PMNCs assessed as inhibition of platelet activating factor-induced beta-glucuronidase release at 10 uM treated 15 mins before PAF challenge after 10 mins; type: functional
[3] = Human immunodeficiency virus 1, NL4-3, HEK-293T, 48 h, read-out: IC50
[4] = Homo sapiens, A2780, 96 h, read-out: IC50

Row | Compound | Activity (Liver microsomes) | Activity (PC-12) | Activity [1] | IC50 (A2780; a2780) | IC50 ([2]; 293t) | Activity (Rattus norvegicus) | IC50 [2, 3] [nM] | IC50 (A2780; [4]) [nM]
1 | CCOC(C)(C)CC(=O)c1cc(C(C)=O)ccc1OC | inactive | inactive | inactive | Not Active | Not Active | inactive |  | 
2 | C/C=C(/C)C(=O)OC/C=C/c1cc(OC)c(OC(=O)/C(C)=C\C)c(OC)c1 | inactive | inactive | inactive | Not Active |  | inactive | 4040 | 
3 | C=C(CC/C=C1\C[C@@H](C=C(C)C)OC1=O)C(O)CCC1=CC(=O)OC1 (stereo not given in full) [HETEROPLEXISOLIDE B] | inactive | inactive | inactive | Not Active | Not Active | inactive |  | 
4 | CC[C@@]1(O)C(=O)OCc2c1cc1n(c2=O)Cc2cc3ccccc3nc2-1 [CAMPTOTHECIN] |  |  |  |  |  |  |  | 280
5 | C[C@]12C[C@@H](c3ccoc3)OC(=O)[C@@H]1CC[C@@]13COC(=O)[C@@H]1C=CC(=O)[C@H]23 [8-EPIRHYNCHOSPERIN A] | inactive | inactive | inactive | Not Active | Not Active | inactive |  | 
6 | CC(=O)CC/C=C1\C[C@@H](C=C(C)C)OC1=O [HETEROPLEXISOLIDE E] | inactive | inactive | inactive | Not Active | Not Active | inactive |  | 
7 | Cc1cn([C@H]2C[C@H](N=[N+]=[N-])[C@@H](CO)O2)c(=O)[nH]c1=O [ZIDOVUDINE] |  |  |  |  |  |  | 48 | 
8 | C/C1=C/CC(C)(C)[C@@H]2CC[C@@](C)(O)/C2=C/C1=O | inactive | inactive | inactive | Not Active | Not Active | inactive |  | 
9 | CC(C)=C[C@@H]1OC(=O)[C@H](/C=C/C/C(C)=C/CCC2=CC(=O)OC2)[C@@H]1O [HETEROPLEXISOLIDE D] | inactive | inactive | inactive |  | Not Active | inactive |  | 4370
10 | CC(C)=C[C@@H]1OC(=O)/C(=C/CC/C(C)=C/CCC2=CC(=O)OC2)[C@@H]1O [HETEROPLEXISOLIDE C] | inactive | inactive | inactive | Not Active | Not Active | inactive |  | 
11 | C/C1=C/CC(C)(C)[C@@H]2CC[C@](C)(O)/C2=C/C1=O | inactive | inactive | inactive | Not Active | Not Active | inactive |  | 
12 | CC(C)=C[C@@H]1C/C(=C\CC/C(C)=C/CCC2=CC(=O)OC2)C(=O)O1 [HETEROPLEXISOLIDE A] | inactive | inactive | inactive | Not Active | Not Active | inactive |  | 
13 | C/C=C(/C)C(=O)OC/C=C/c1cc(OC)c(OC(=O)[C@@H](C)CC)c(OC)c1 | inactive | inactive | inactive | Not Active | Not Active | inactive |  | 
14 | COc1ccc(C(C)=O)cc1C(=O)CC(C)(C)O | inactive | inactive | inactive | Not Active | Not Active | inactive |  | 
15 | C/C=C(/C)C(=O)OC/C=C/c1cc(OC)c(OC)c(OC)c1 | inactive | inactive | inactive | Not Active | Not Active | inactive |  | 
